How the values were obtained:
MT4 [1] = experiment: Cytotoxic concentration required to reduce the viability of mock infected MT-4 cells determined by MTT method; format: functional; conditions: Homo sapiens
Procedure, shortened: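 Viability of mock-infected MT-4 cells, assayed in parallel with the antiviral test, read by MTT. CC50 is the concentration that lowers viability by 50%. Values are means of three separate experiments, with variation among triplicates under 10%. The highest concentration tested was 100 µM.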

MT4 [2] = experiment: Effective concentration require to protect MT-4 cells from human immunodeficiency virus type 1 induced cytopathogenicity was determined by MTT method; format: functional, cell-based
Procedure, shortened: (§1)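 MT-4 cells infected with HIV-1, with test compounds added. Protection from virus-induced cytopathogenicity was read by MTT. EC50 is the concentration giving 50% protection. Values are means of three separate experiments, with variation among triplicates under 10%. Trovirdine served as the reference.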

MT4 [3] = experiment: Ratio of CC50 to that of EC50 determined in MT-4 cells; format: functional
Procedure, shortened: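 Selectivity index, calculated as CC50/EC50. CC50 came from MTT viability of mock-infected MT-4 cells and EC50 from MTT-read protection of HIV-1-infected MT-4 cells from cytopathogenicity, with both run in parallel. Values are means of three experiments.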

C8166 = experiment: Effective concentration required to reduce the amount of p24 antigen levels in wild type human immunodeficiency virus type 1 infected C8166 cultures; format: functional
Procedure, shortened: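 C8166 cultures infected with wild-type HIV-1. p24 antigen in the cultures was measured after compound treatment, and EC90 is the concentration that reduces p24 by 90%. Trovirdine served as the reference.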

MT4 [4] = experiment: Effective concentration require to protect MT-4 cells from HIV-1 Y181C mutant induced cytopathogenicity was determined by MTT method; format: functional, cell-based, Homo sapiens
Procedure, shortened: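 HIV-1 strains carrying the Y181C RT mutation in MT-4 cells. EC50 is the concentration giving 50% protection from virus-induced cytopathogenicity, read out by MTT. Trovirdine was run as the reference. Values are means of three separate experiments.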

[5] = biological target: T1, Human immunodeficiency virus type 1 reverse transcriptase (Human immunodeficiency virus 1, UniProt Q72547); experiment: Inhibitory concentration against HIV-1 virion reverse transcriptase
[6] = biological target: Human immunodeficiency virus type 1 reverse transcriptase (Human immunodeficiency virus 1, UniProt Q72547, Y181C); experiment: Inhibitory concentration against HIV-1 mutant reverse transcriptase (Y181C)
[7] = biological target: Human immunodeficiency virus type 1 reverse transcriptase (Human immunodeficiency virus 1, UniProt Q72547, K103N/Y181C); experiment: Inhibitory concentration against HIV-1 mutant reverse transcriptase (K103N+Y181C)
[8] = biological target: T1, Human immunodeficiency virus type 1 reverse transcriptase; experiment: Inhibitory concentration against HIV-1 wild type reverse transcriptase (IIIB)
[9] = biological target: T1, Human immunodeficiency virus type 1 reverse transcriptase; experiment: Inhibitory concentration against HIV-1 mutant reverse transcriptase (K103R)
MT4 [10] = experiment: Effective concentration require to inhibit human immunodeficiency virus type 1 induced cytopathogenicity in MT-4 cells determined by MTT method; format: functional, cell-based; procedure, shortened: as §1

IC50 [5] | SMILES | CC50 (MT4 [1]) | EC50 (MT4 [2]) | SI (MT4 [3]) | EC90 (C8166) | EC50 (MT4 [4]) | IC50 [6] | IC50 [7] | IC50 [8] | IC50 [9] | EC50 (MT4 [10])
 | O=C1c2ccccc2C(=O)N1CCOC(=S)Nc1ccc(Cl)cc1 | > 100000 nM | 40 nM | >2500 | 40 nM | 2300 nM |  |  |  |  | 
 | O=C1c2ccccc2C(=O)N1CCOC(=S)Nc1ccc(Br)cc1 | > 100000 nM | 30 nM | >3333 | 15 nM | 2400 nM |  |  |  |  | 
 | CC(CO/C(S)=N\c1ccc(Cl)cc1)NC(=O)c1ccccc1C(=O)O (stereo unspecified) | > 100000 nM | 5000 nM | >20 |  |  |  |  |  |  | 
600 nM | O=C1c2ccccc2C(=O)N1CCOC(=S)Nc1ccccc1 | > 100000 nM | 1200 nM | >83.3 |  |  |  |  |  |  | 
 | CC(CN1C(=O)c2ccccc2C1=O)O/C(S)=N/c1ccc([N+](=O)[O-])cc1 (stereo unspecified) | > 100000 nM | 8600 nM | >11.6 |  |  |  |  |  |  | 
 | O=C1c2ccccc2C(=O)N1CCOC(=S)Nc1ccc(I)cc1 | > 100000 nM | 20 nM | >5000 | 40 nM |  | > 20000 nM | > 20000 nM | 90 nM | 2300 nM | 
 | O=C1c2ccccc2C(=O)N1CCCOC(=S)Nc1ccc([N+](=O)[O-])cc1 | ≥ 100000 nM | 19000 nM | >=5.3 |  |  |  |  |  |  | 
 | O=C(O)c1ccccc1C(=O)NCCO/C(S)=N\c1ccc(I)cc1 | > 100000 nM | 130 nM | >769 |  |  | 4800 nM | > 20000 nM | 1700 nM | > 20000 nM | 
 | O=C1c2ccccc2C(=O)N1CCOC(=S)Nc1ccc(F)cc1 | > 100000 nM | 100 nM | >1000 | 100 nM | 38000 nM |  |  |  |  | 
 | CC(CO/C(S)=N\c1ccc([N+](=O)[O-])cc1)NC(=O)c1ccccc1C(=O)O (stereo unspecified) | > 100000 nM | 13000 nM | >7.7 |  |  |  |  |  |  | 
 | Cc1ccc(NC(=S)OCCN2C(=O)c3ccccc3C2=O)cc1 | > 100000 nM | 20 nM | >5000 | 15 nM |  |  |  |  |  | 1800 nM
 | Cc1ccc(/N=C(/S)OC(C)CNC(=O)c2ccccc2C(=O)O)cc1 (stereo unspecified) | > 100000 nM | 41000 nM | >2.4 |  |  |  |  |  |  | 
 | O=C(Nc1ccc([N+](=O)[O-])cc1)OCCN1C(=O)c2ccccc2C1=O | > 100000 nM | 500 nM | >200 |  |  |  |  |  |  | 
 | N#Cc1ccc(NC(=S)OCCN2C(=O)c3ccccc3C2=O)cc1 | > 100000 nM | 70 nM | >1429 | 100 nM | 5900 nM |  |  |  |  | 
 | O=C1c2ccccc2C(=O)N1CCOC(=S)Nc1ccc([N+](=O)[O-])cc1 | 65000 nM | 40 nM | 1625 | 30 nM | 6000 nM |  |  |  |  | 
 | Cl.S=C(NCCc1ccccn1)Nc1ccc(Br)cn1 [TROVIRDINE HYDROCHLORIDE] | 60000 nM | 20 nM | 3000 | 15 nM | 1200 nM | 15000 nM | > 20000 nM | 1030 nM | > 20000 nM | 
